Results from different studies.
Each line is one published result; the experiments were not run side by side.
Target: Phosphatidylinositol 4-phosphate 5-kinase type-1 alpha (PIP5K1A, Homo sapiens, UniProt Q99755)

CN(C)c1nccc(-c2cnn3ncccc23)n1 — remaining binding (binding; 1 µM): 100%
O=C(NCCCN1CCOCC1)c1ccc(Nc2ncc(Cl)c(-c3ccc(Cl)s3)n2)cc1 — remaining binding (binding, competition with immobilised ligand; 1 µM): 8.3%
CN(c1ccnc(CNc2nc(Nc3ccc4c(c3)CC(=O)N4)ncc2C(F)(F)F)n1)S(C)(=O)=O — remaining binding (cell-free assay, competition with immobilised ligand; 1 µM): 12%
O=C(c1ccc(Nc2nccc(-c3cc4ccccc4s3)n2)cc1)N1CCC(N2CCCC2)CC1 — remaining binding (binding, competition with immobilised ligand; 1 µM): 2.8%
C[C@H](c1cccc(C#N)c1)n1cc(Cl)cc(C(N)=O)c1=N — remaining binding (cell-free assay, competition with immobilised ligand; 1 µM): 100%
Cc1cnn2ncc(-c3ccnc(N(C)C)n3)c2c1 — remaining binding (binding; 1 µM): 100%
Nc1ncc2c(n1)-c1c([nH]c3ccc(C#CC4CC4)cc13)CCCC2 — remaining binding (binding, competition with immobilised ligand; 1 µM): 99%
O=C(Nc1c[nH]nc1C(=O)NC1CCNCC1)c1cc(F)cc(F)c1 — remaining binding (binding, competition with immobilised ligand; 1 µM): 100%
FC(F)(F)Oc1cccc(-c2cnc3ccc(-c4ccncc4)nn23)c1 — remaining binding (cell-free assay, competition with immobilised ligand; 5 µM): 20%
COc1cnc(Nc2cccc(S(N)(=O)=O)c2)nc1N1CCN(c2ccccc2)C(=O)C1 — remaining binding (binding, competition with immobilised ligand; 1 µM): 89%
COc1cc(-c2cn(C3CCc4ccccc4N(CC(F)(F)F)C3=O)nn2)ccc1-n1ccc(C)n1 (centres unmarked) — remaining binding (cell-free assay, competition with immobilised ligand; 1 µM): 96%
COc1ccnn2ncc(-c3ccnc(N(C)C)n3)c12 — remaining binding (binding; 1 µM): 72%
Cc1c[nH]c2nccc(Oc3c(F)cc(Nc4cc(Cl)nc(N)n4)cc3F)c12 — remaining binding (cell-free assay, competition with immobilised ligand; 0.1 µM): 68%
CN(C)c1ncc(F)c(-c2cnn3ncccc23)n1 — remaining binding (binding; 1 µM): 100%
O=C(O)c1cc(-c2ccc(C3CCNCC3)cc2)c2ccc(-c3ccc(C(F)(F)F)cc3)cc2c1 — remaining binding (cell-free assay, competition with immobilised ligand; 1 µM): 78%
C=CC(=O)N1CCC(C(=O)NCC(=O)N2CCN(c3nc(-c4cnc(N)nc4C(F)F)nc(N4CCOCC4)n3)CC2)CC1 — remaining binding (binding, competition with immobilised ligand; 1 µM): 100%
C[C@H]1CCN(c2nccc(-c3cnn4ncccc34)n2)C1 — remaining binding (binding; 1 µM): 47%
C[C@@H](c1ccc(-n2cnc3c(N)ncnc32)cc1)N1CCc2nn(C)c(Cc3ccccc3)c2C1=O — remaining binding (binding, competition with immobilised ligand; 0.1 µM): 87%
CN(C)CC#Cc1ccc(OCCCc2sc(N3CCc4cccc(C(=O)Nc5nc6ccccc6s5)c4C3)nc2C(=O)O)c(F)c1 — remaining binding (cell-free assay, competition with immobilised ligand; 1 µM): 100%
CCN1CCN(Cc2ccc(C(=O)Nc3ccc(C)c(Oc4ccc5c(c4)CC(=O)N5)c3)cc2C(F)(F)F)CC1 — remaining binding (binding, competition with immobilised ligand; 1 µM): 100%
N[C@@H]1CCN(c2nccc(-c3cnn4ncccc34)n2)C1 — remaining binding (binding; 1 µM): 100%
CNC(=O)[C@@H]1CC[C@@H](n2c(-c3ccc4cnccc4c3)nc3ccc(C(=O)NCc4cccc(C(N)=O)c4)cc32)C1 — remaining binding (binding, competition with immobilised ligand; 1 µM): 92%
O=C(NCCCN1CCOCC1)c1ccc(Nc2nccc(-c3cc4ccccc4s3)n2)cc1 — remaining binding (binding, competition with immobilised ligand; 1 µM): 4.2%
